Test results published in paper PMC3003407 (The Journal of Biological Chemistry, 2010).
Each block holds one substance with its values, some of them ahead of it.

Experiments:
[1] = target: human plasma fibronectin (human); assay: ELISA
FN = FN (Homo sapiens, UniProt P02751); assay: Competition of 0.3 nM b-FUD binding to adsorbed FN; details: 1000 nM competitor
In short: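 Wells coated overnight at 4 °C with 10 μg/ml (40 nM) FN, then blocked with 5% BSA in TBST. 0.3 nM biotinylated FUD was added together with competitor in TBST plus 0.1% BSA for 2 h. Detection used alkaline phosphatase–streptavidin (1:20,000, 1 h), 4-nitrophenyl phosphate (1 mg/ml, TBS pH 9.0) and A405. Triplicates, background-subtracted, expressed relative to b-FUD alone.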

[2] = target: recombinant human N-terminal 70-kDa fibrin- and gelatin-binding fragment of fibronectin (N-9FNI, residues 32-608) (human) (UniProt P02751); assay: ITC

Substance: FUD i29/30 (single alanine inserted between Ile-29 and Asp-30) (domain or fragment)
percent competition at 10 μM [1]: 20%

competition with b-FUD for binding to FN (FN): minor degree
Substance: N-^5FNI: Recombinant FN fibrin-binding fragment, residues 32–290

Substance: functional upstream domain (FUD) of Streptococcus pyogenes F1 adhesin, recombinant, 56 residues with tails (domain or fragment)
Kd [2]: 5.2 nM
